Assay results reported in publication PMC9302689 (British Journal of Clinical Pharmacology, 2022).

Test system: healthy male subjects
Experiment: Pharmaco-EEG
Format: in vivo, human
Details: 12-hour post-dose period
Summary of the method: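 Continuous EEG was recorded from 21 electrodes placed by the 10–20 system, with mastoid electrodes replacing the earlobe ones. Recordings followed IPEG guidelines, twice pre-dose and at 0.5–10 h post-dose. Power spectra for Fz-Cz and Pz-O derivations were split into bands to give total band power (μV). Values were ln-transformed, analysed by MMRM over 12 h against pooled placebo, and back-transformed.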

SMILES: CN1CCC23CCCCC2C1Cc1ccc(C(N)=O)cc13 (stereo not drawn) [ALKS 7119, (9α, 13α)‐17‐methylmorphinan‐3‐carboxamide]
- Alpha-power Fz-Cz, LSM CFB (3 mg single oral dose): 0.01 Hz
- Alpha-power Fz-Cz, estimate of difference compared to placebo (3 mg single oral dose): 0 [−0.97, 0.97] P = 1.00 Hz
- Alpha-power Pz-Oz, LSM CFB (3 mg single oral dose): −0.06 Hz
- Alpha-power Pz-Oz, estimate of difference compared to placebo (3 mg single oral dose): −0.16 [−0.41, 0.10] P = .23 Hz
- Beta-power Fz-Cz, LSM CFB (3 mg single oral dose): 0.03 Hz
- Beta-power Fz-Cz, estimate of difference compared to placebo (3 mg single oral dose): −0.09 [−0.31, 0.14] P = .45 Hz
- Beta-power Pz-Oz, LSM CFB (3 mg single oral dose): −0.03 Hz
- Beta-power Pz-Oz, estimate of difference compared to placebo (3 mg single oral dose): −0.16 [−0.36, 0.04] P = .11 Hz
- Delta-power Fz-Cz, LSM CFB (3 mg single oral dose): 0 Hz
- Delta-power Fz-Cz, estimate of difference compared to placebo (3 mg single oral dose): −0.11 [−0.32, 0.10] P = .32 Hz
- Delta-power Pz-Oz, LSM CFB (3 mg single oral dose): −0.12 Hz
- Delta-power Pz-Oz, estimate of difference compared to placebo (3 mg single oral dose): −0.18 [−0.41, 0.05] P = .12 Hz
- Gamma-power Fz-Cz, LSM CFB (3 mg single oral dose): 0.05 Hz
- Gamma-power Fz-Cz, estimate of difference compared to placebo (3 mg single oral dose): −0.04 [−0.25, 0.16] P = .66 Hz
- Gamma-power Pz-Oz, LSM CFB (3 mg single oral dose): 0.09 Hz
- Gamma-power Pz-Oz, estimate of difference compared to placebo (3 mg single oral dose): −0.12 [−0.37, 0.13] P = .35 Hz
- Theta-power Fz-Cz, LSM CFB (3 mg single oral dose): −0.06 Hz
- Theta-power Fz-Cz, estimate of difference compared to placebo (3 mg single oral dose): −0.14 [−0.36, 0.09] P = .23 Hz
- Theta-power Pz-Oz, LSM CFB (3 mg single oral dose): −0.1 Hz
- Theta-power Pz-Oz, estimate of difference compared to placebo (3 mg single oral dose): −0.17 [−0.40, 0.06] P = .15 Hz
- Alpha-power Fz-Cz, LSM CFB (10 mg single oral dose): 0.09 Hz
- Alpha-power Fz-Cz, estimate of difference compared to placebo (10 mg single oral dose): 0.15 [−0.94, 1.24] P = .79 Hz
- Alpha-power Pz-Oz, LSM CFB (10 mg single oral dose): 0.11 Hz
- Alpha-power Pz-Oz, estimate of difference compared to placebo (10 mg single oral dose): 0.01 [−0.25, 0.27] P = .94 Hz
- Beta-power Fz-Cz, LSM CFB (10 mg single oral dose): 0.08 Hz
- Beta-power Fz-Cz, estimate of difference compared to placebo (10 mg single oral dose): −0.03 [−0.26, 0.19] P = .78 Hz
- Beta-power Pz-Oz, LSM CFB (10 mg single oral dose): 0.14 Hz
- Beta-power Pz-Oz, estimate of difference compared to placebo (10 mg single oral dose): 0.01 [−0.19, 0.21] P = .91 Hz
- Delta-power Fz-Cz, LSM CFB (10 mg single oral dose): 0.05 Hz
- Delta-power Fz-Cz, estimate of difference compared to placebo (10 mg single oral dose): −0.05 [−0.26, 0.16] P = .65 Hz
- Delta-power Pz-Oz, LSM CFB (10 mg single oral dose): 0.07 Hz
- Delta-power Pz-Oz, estimate of difference compared to placebo (10 mg single oral dose): 0.01 [−0.23, 0.24] P = .96 Hz
- Gamma-power Fz-Cz, LSM CFB (10 mg single oral dose): 0.09 Hz
- Gamma-power Fz-Cz, estimate of difference compared to placebo (10 mg single oral dose): −0.01 [−0.21, 0.21] P = .95 Hz
- Gamma-power Pz-Oz, LSM CFB (10 mg single oral dose): 0.13 Hz
- Gamma-power Pz-Oz, estimate of difference compared to placebo (10 mg single oral dose): −0.08 [−0.33, 0.17] P = .54 Hz
- Theta-power Fz-Cz, LSM CFB (10 mg single oral dose): 0.02 Hz
- Theta-power Fz-Cz, estimate of difference compared to placebo (10 mg single oral dose): −0.05 [−0.28, 0.18] P = .65 Hz
- Theta-power Pz-Oz, LSM CFB (10 mg single oral dose): 0.04 Hz
- Theta-power Pz-Oz, estimate of difference compared to placebo (10 mg single oral dose): −0.03 [−0.26, 0.20] P = .79 Hz
- Alpha-power Fz-Cz, LSM CFB (25 mg single oral dose): −0.01 Hz
- Alpha-power Pz-Oz, LSM CFB (25 mg single oral dose): −0.01 Hz
- Alpha-power Pz-Oz, estimate of difference compared to placebo (25 mg single oral dose): −0.11 [−0.36, 0.15] P = .41 Hz
- Beta-power Fz-Cz, LSM CFB (25 mg single oral dose): 0.05 Hz
- Beta-power Fz-Cz, estimate of difference compared to placebo (25 mg single oral dose): −0.06 [−0.28, 0.16] P = .58 Hz
- Beta-power Pz-Oz, LSM CFB (25 mg single oral dose): 0.08 Hz
- Beta-power Pz-Oz, estimate of difference compared to placebo (25 mg single oral dose): −0.04 [−0.24, 0.15] P = .66 Hz
- Delta-power Fz-Cz, LSM CFB (25 mg single oral dose): −0.04 Hz
- Delta-power Fz-Cz, estimate of difference compared to placebo (25 mg single oral dose): −0.14 [−0.35, 0.07] P = .19 Hz
- Delta-power Pz-Oz, LSM CFB (25 mg single oral dose): 0 Hz
- Delta-power Pz-Oz, estimate of difference compared to placebo (25 mg single oral dose): −0.06 [−0.31, 0.17] P = .61 Hz
- Gamma-power Fz-Cz, LSM CFB (25 mg single oral dose): 0.06 Hz
- Gamma-power Fz-Cz, estimate of difference compared to placebo (25 mg single oral dose): −0.04 [−0.04, 0.16] P = .69 Hz
- Gamma-power Pz-Oz, LSM CFB (25 mg single oral dose): 0.16 Hz
- Gamma-power Pz-Oz, estimate of difference compared to placebo (25 mg single oral dose): −0.05 [−0.30, 0.20] P = .70 Hz
- Theta-power Fz-Cz, LSM CFB (25 mg single oral dose): −0.06 Hz
- Theta-power Fz-Cz, estimate of difference compared to placebo (25 mg single oral dose): −0.13 [−0.36, 0.09] P = .24 Hz
- Theta-power Pz-Oz, LSM CFB (25 mg single oral dose): −0.04 Hz
- Theta-power Pz-Oz, estimate of difference compared to placebo (25 mg single oral dose): −0.11 [−0.35, 0.12] P = .33 Hz
- Alpha-power Fz-Cz, LSM CFB (50 mg single oral dose): 0.08 Hz
- Alpha-power Fz-Cz, estimate of difference compared to placebo (50 mg single oral dose): 0.13 [−0.81, 1.07] P = .79 Hz
- Alpha-power Pz-Oz, LSM CFB (50 mg single oral dose): 0.03 Hz
- Alpha-power Pz-Oz, estimate of difference compared to placebo (50 mg single oral dose): −0.06 [−0.32, 0.19] P = .62 Hz
- Beta-power Fz-Cz, LSM CFB (50 mg single oral dose): 0.04 Hz
- Beta-power Fz-Cz, estimate of difference compared to placebo (50 mg single oral dose): −0.07 [−0.31, 0.15] P = .51 Hz
- Beta-power Pz-Oz, LSM CFB (50 mg single oral dose): 0.13 Hz
- Beta-power Pz-Oz, estimate of difference compared to placebo (50 mg single oral dose): 0 [−0.20, 0,20] P = 1.00 Hz
- Delta-power Fz-Cz, LSM CFB (50 mg single oral dose): 0 Hz
- Delta-power Fz-Cz, estimate of difference compared to placebo (50 mg single oral dose): −0.10 [−0.31, 0.11] P = .34 Hz
- Delta-power Pz-Oz, LSM CFB (50 mg single oral dose): 0.08 Hz
- Delta-power Pz-Oz, estimate of difference compared to placebo (50 mg single oral dose): 0.02 [−0.21, 0.25] P = .87 Hz
- Gamma-power Fz-Cz, LSM CFB (50 mg single oral dose): 0.01 Hz
- Gamma-power Fz-Cz, estimate of difference compared to placebo (50 mg single oral dose): −0.09 [−0.31, 0.11] P = .39 Hz
- Gamma-power Pz-Oz, LSM CFB (50 mg single oral dose): 0.08 Hz
- Gamma-power Pz-Oz, estimate of difference compared to placebo (50 mg single oral dose): −0.12 [−0.38, 0.13] P = .33 Hz
- Theta-power Fz-Cz, LSM CFB (50 mg single oral dose): 0.02 Hz
- Theta-power Fz-Cz, estimate of difference compared to placebo (50 mg single oral dose): −0.05 [−0.28, 0.17] P = .64 Hz
- Theta-power Pz-Oz, LSM CFB (50 mg single oral dose): 0.08 Hz
- Theta-power Pz-Oz, estimate of difference compared to placebo (50 mg single oral dose): 0.01 [−0.23, 0.24] P = .95 Hz
- Alpha-power Fz-Cz, LSM CFB (75 mg single oral dose): 0.16 Hz
- Alpha-power Fz-Cz, estimate of difference compared to placebo (75 mg single oral dose): 0.32 [−0.64, 1.29] P = .51 Hz
- Alpha-power Pz-Oz, LSM CFB (75 mg single oral dose): 0.14 Hz
- Alpha-power Pz-Oz, estimate of difference compared to placebo (75 mg single oral dose): 0.04 [−0.22, 0.30] P = .75 Hz
- Beta-power Fz-Cz, LSM CFB (75 mg single oral dose): 0.21 Hz
- Beta-power Fz-Cz, estimate of difference compared to placebo (75 mg single oral dose): 0.09 [−0.13, 0.32] P = .40 Hz
- Beta-power Pz-Oz, LSM CFB (75 mg single oral dose): 0.17 Hz
- Beta-power Pz-Oz, estimate of difference compared to placebo (75 mg single oral dose): 0.04 [−0.16, 0.24] P = .69 Hz
- Delta-power Fz-Cz, LSM CFB (75 mg single oral dose): 0.17 Hz
- Delta-power Fz-Cz, estimate of difference compared to placebo (75 mg single oral dose): 0.06 [−0.15, 0.27] P = .55 Hz
- Delta-power Pz-Oz, LSM CFB (75 mg single oral dose): 0.1 Hz
- Delta-power Pz-Oz, estimate of difference compared to placebo (75 mg single oral dose): 0.04 [−0.21, 0.27] P = .76 Hz
- Gamma-power Fz-Cz, LSM CFB (75 mg single oral dose): 0.27 Hz
- Gamma-power Fz-Cz, estimate of difference compared to placebo (75 mg single oral dose): 0.17 [−0.03, 0.37] P = .10 Hz
- Gamma-power Pz-Oz, LSM CFB (75 mg single oral dose): 0.27 Hz
- Gamma-power Pz-Oz, estimate of difference compared to placebo (75 mg single oral dose): 0.06 [−0.19, 0.32] P = .64 Hz
- Theta-power Fz-Cz, LSM CFB (75 mg single oral dose): 0.18 Hz
- Theta-power Fz-Cz, estimate of difference compared to placebo (75 mg single oral dose): 0.11 [−0.12, 0.33] P = .34 Hz
